These results are taken from article PMC10521327 (Journal of the American Chemical Society, 2023).

Like-named read-outs stand apart in the source and are kept apart here.

For one data set, the system named is A2780 (Ovary). In words: Resazurin antiproliferative assay, 72 h. It is filed as cell-based. To be noted: read-out: IC50 A2780 (Ovary). Put shortly: (§1)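 Cells were incubated with test compound for 72 h. Viability was read by the fluorescence-based resazurin assay (reduction to resorufin), chosen because formazan absorbance (400–800 nm) interferes with colorimetric probes. IC50 values were derived for each line. The panel was cancer lines plus MRC-5 normal lung fibroblasts.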
(In general: Resazurin is reduced to fluorescent resorufin, in cell work by metabolically active cells.)

The subject of another data set is MDA-MB-231 (Breast). In words: Resazurin antiproliferative assay, 72 h. The format is cell-based. The settings on record: read-out: IC50 MDA-MB-231 (Breast). The procedure, abridged: as §1
A further data set deals with Caco-2 (Colon). In words: Resazurin antiproliferative assay, 72 h. To be noted: read-out: IC50 Caco-2 (Colon). It is filed as cell-based. The procedure, abridged:
as §1

In another data set the test system is A549 (Lung). Nature of the data set: Resazurin antiproliferative assay, 72 h. It is filed as cell-based. The settings on record: read-out: IC50 A549 (Lung). Put shortly: as §1
The next data set concerns MRC-5 (Normal lung). Nature of the data set: Resazurin antiproliferative assay, 72 h. The settings on record: read-out: IC50 MRC-5 (Normal lung), mean ± SDM, n=3. It is filed as cell-based. The procedure, abridged: as §1
Data set [1] has as its system tested cancer cell lines (A2780, MDA-MB-231, Caco-2, A549). In words: Resazurin antiproliferative assay, summary over the cancer cell panel. The format is cell-based. The settings on record: 72 h, read-out: IC50 range in the tested cancer cell lines. Put shortly:
as §1

A short description of data set [2]: In vitro calcein competition for Fe. To be noted: 50 mM HEPES buffer pH 7.4 and MeOH 3:1 v/v. The procedure, abridged: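 Cell-free competition: calcein was quenched with Fe(II) (1.0 equiv) in 50 mM HEPES pH 7.4/MeOH (3:1 v/v). Test compound was then added, and recovery of calcein fluorescence was taken as displacement of iron from the probe.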
The subject of data set [3] is A2780 ovarian cancer cells. In words: Cell cycle distribution by flow cytometry. To be noted: A2780, 40 μM, 24 h. The format is cell-based. The procedure, abridged: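 A2780 cells were treated with test compound at 40 μM for 24 h, then analysed by flow cytometry for cell-cycle phase distribution. Triplicate experiments; mean ± standard deviation; t-tests against DMSO vehicle only.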

For data set [4], the system named is A2780 ovarian cancer cells. In words: Apoptotic cell death by flow cytometry. It is filed as cell-based. To be noted: A2780, 40 μM, 48 h. The procedure, abridged:
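A2780 ovarian cancer cells were exposed to test compound (40 μM) for 48 h. Flow cytometry then scored the fractions of cells in early and late apoptosis. Runs were in triplicate, reported as mean ± standard deviation, with t-tests against DMSO vehicle.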
For orientation: A flow cytometer gives signals particle by particle.

For data set [5], the system named is A2780 ovarian cancer cells. In words: Intracellular calcein assay. It is filed as cell-based. To be noted: A2780, 40 μM, 24 h. The procedure, abridged:
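Calcein-AM delivered calcein to the cytosol, where it is partly quenched by labile iron. Cells were incubated with test compound (40 μM), and the rise in calcein fluorescence was measured against DMSO vehicle. A2780 cells were sampled after 1, 3 and 24 h. Triplicate; mean ± standard deviation; t-tests.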

For data set [6], the system named is MRC-5 normal lung fibroblasts. In words: Intracellular calcein assay. The settings on record: MRC-5, 40 μM, 24 h. It is filed as cell-based.
In data set [7] the test system is transferrin receptor 1 (TfR1). Nature of the data set: Western blot of TfR1 expression in A2780 cells. It is filed as cell-based. The settings on record: A2780, 40 μM, 24 h. The procedure, abridged:
(§2)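 Cells were treated with test compound for 24 h; A2780 cells were treated at 40 μM. Lysates were analysed by Western blot for TfR1 and ferritin heavy chain, with β-actin as loading control. n=4; t-tests against DMSO vehicle. Ferric ammonium citrate supplementation served as an iron-replete comparison in A2780.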

Data set [8] relates to ferritin heavy chain (ferritin H). In words: Western blot of ferritin H expression in A2780 cells. To be noted: A2780, 40 μM, 24 h. The format is cell-based. The procedure, abridged:
as §2
On the technique in general: A western blot detects proteins with antibodies after separation by electrophoresis.

Data set [9] relates to transferrin receptor 1 (TfR1). In words: Western blot of TfR1 expression in MRC-5 cells. The format is cell-based. The settings on record: MRC-5, 24 h. The procedure, abridged: as §2
Data set [10] deals with ferritin heavy chain (ferritin H). Nature of the data set: Western blot of ferritin H expression in MRC-5 cells. It is filed as cell-based. To be noted: MRC-5, 24 h. The procedure, abridged:
as §2

The next data set concerns A2780 cells. The format is cell-based. To be noted: A2780, 40 μM, 48 h, FAC (50 μM) or holo-Tf (50 μM).
Data set [11] in a line: Distribution coefficient by shake-flask method. To be noted: octanol and PBS (pH 7.4), HPLC. It is filed as physicochemical.
The nature of data set [12]: Stability / reduction kinetics in fetal bovine serum by HPLC. The format is in vitro ADME.
[13] abbreviates: resazurin assay, 72 h, mean ± SDM, n=3.

One may read the IC50 as the concentration at which inhibition is half-maximal. In the case of `O=C(O)c1ccc(-n2nc(-c3ccccc3O)nc2-c2ccccc2O)cc1` [DFX, deferasirox], the IC50 is 15 ± 1 µM in the data set with A2780 (Ovary) (Homo sapiens, A2780, 72 h); 17 ± 1 µM in the data set with MDA-MB-231 (Breast) (Homo sapiens, MDA-MB-231, 72 h); 67 ± 2 µM with Caco-2 (Colon) (Homo sapiens, Caco-2, 72 h); 21 ± 3 µM in the data set with A549 (Lung) (Homo sapiens, A549, 72 h); 220 ± 20 µM in the data set on MRC-5 (Normal lung); 15 to 67 µM in [1]. The “Restoration of calcein fluorescence (displacement of Fe(II) from calcein)” value in data set [2] is “fully restore its initial fluorescence”. For the same compound, the “Effect on cell cycle distribution” value in [3] is reported as “S-phase arrest”. Besides, the “Cells in late apoptosis” value in [4] is 42%. The entries for the “Increase of calcein fluorescence” value in data set [5] and in [6] were ~ 54% and ~ 34%, respectively. For the same compound, the TfR1 expression level result in [7] was “increase of TfR1 expression”; in data set [9], “maintained similar effects, albeit less pronounced”. Also, the “Ferritin H expression level” value in data set [8] is on record as “degradation of ferritin”; in [10], “maintained similar effects, albeit less pronounced”. Also, the “Effect of iron supplementation on cytotoxicity” value in the data set on A2780 cells is given as “could be rescued by iron supplementation”.
Consider `Cc1nc(-[n+]2nc(-c3ccccc3)nn2-c2ccccc2)sc1C.[Br-]` [MTT], for which the “Log Do/pH7.4” value in data set [11] worked out at 0.1. In data set [12], the “Half-life t1/2 in serum” value was above 24 h. In addition, in [12] (24 h), the “Stability (serum, 24 h), remaining” value is listed as 58%. In addition, the IC50 with A2780 (Ovary) (setting [13]) is 45 ± 9 µM; with MDA-MB-231 (Breast) (setting [13]) it was 48 ± 7 µM; in the data set with Caco-2 (Colon) (setting [13]), 92 ± 7 µM; with A549 (Lung) (setting [13]), 44 ± 9 µM; in the data set on MRC-5 (Normal lung) it was 32 ± 5 µM.
Regarding `O=C(O)CC(O)(CC(=O)O)C(=O)O` [citric acid], in data set [2], the “Restoration of calcein fluorescence (displacement of Fe(II) from calcein)” value is given as “fail to displace calcein-bound iron(II)”.
Take ferric ammonium citrate [FAC]: the TfR1 expression level result in [7] is on record as “decrease of TfR1”; in [9], “maintained similar effects, albeit less pronounced”. Further, the “Ferritin H expression level” value in data set [8] is recorded as “increase of ferritin H levels”; in [10] it was “maintained similar effects, albeit less pronounced”.
